Assay outcomes as filed in PubChem BioAssay.
Only some compounds are listed: those with a hit (about 5.4% of all), similar ones and a draw of the others.
SKKanGAS inh: S. pyogenes SKKanGAS growth inhibitors in kanamycin, primary screen, streptokinase expression inhibitor project, SKKanGAS strain, BacTiter-Glo luminescence | 6 h | inhibition, % at 7.5 µM | 1.3% of 300,000 active | AID 1662, 2009;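 active means mean replicate score, as percent of positive control median, at least 50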;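 further: strain carries kanamycin resistance gene driven by streptokinase promoter and grows in 40 µg/ml kanamycin; loss of luminescence reflects streptokinase promoter inhibition or plain growth inhibition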
CSC inhib: cancer stem cell viability inhibitors, primary screen, luminescence; cancer stem cell-like cells viability; inhibition, % at 7.5 µM; 1.1% of 300,000 active; in the data active means inhibition above about 75%; tested in HMLE shEcad cells
aSyn 5UTR inh: MLPCN primary screen, SNCA 5' untranslated region | 0.82% of 300,000 active | AID 1813, 2009 | inhibition, % (tested at 7.5 µM) | alpha-synuclein 5'UTR reporter, inhibitor activity; in the data active means inhibition above about 60%;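 further: H4 neuroglioblastoma cells stably carrying SNCA 5'UTR luciferase fusion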
T cruzi repl: inhibitors of intracellular T. cruzi growth, primary screen, luminescence, NIH3T3 host cells; T. cruzi beta-gal in NIH3T3, 90 h; inhibition, % (concentration not given with the values); 1.4% of 300,000 active; AID 1885, 2009;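 active means mean inhibition across valid replicates above about 55%, limit read from the data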;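 further: signal also drops with host cell toxicity which is not excluded here; higher percent means less beta-gal luminescence so fewer parasites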
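System: mouse NIH/3T3 fibroblasts infected with β-gal-expressing T. cruzi Tulahuen C4 / Input: NIH/3T3 cells, 5,000 per well / Buffer or medium: Low-serum DMEM with 2% FBS / Probe or stimulus: 5000 reporter trypomastigotes per well / Schedule: ≥90 h infection period, 3 h prior cell attachment / Measured by: GalScreen luminescence, 60 min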
Mdm2 MdmX PPI: inhibitors of human Mdm2-MdmX association, primary screen, cell-based, luminescence, split luciferase, SaOS-2, uHTS; 3% of 330,000 active; AID 485346, 2010; inhibition, % at 8 µM; SaOS-2 split-luciferase Mdm2/MdmX complementation;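 active means inhibition of at least 50% at 8 µM in the primary screen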
Mdm2 MdmX conf: Mdm2-MdmX complex disruptors, retested hits, confirmation, luminescence, single concentration; shares compounds with Mdm2 MdmX PPI; AID 489028, 2010; 55% of 10,000 active; inhibition, % at 8 µM; Mdm2-MdmX binding, luminescent assay; in the data active means inhibition above about 40%
FLuc counter: full-length luciferase signal inhibition, confirmation, counter-screen for Mdm2/MdmX interaction inhibitor project, cell-based, single concentration, SaOS-2. inhibition, % at 8 µM. SaOS-2 full-length luciferase counterscreen, luminescence. 77% of 6,200 active. shares compounds with Mdm2 MdmX PPI;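 active means mean inhibition at 8 µM reaching about 37%, which flags the compound as non-specific, limit read from the data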;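 further: p53-null SaOS-2 cells with luciferase driven by a doxycycline-inducible promoter; compound on cells about two nights before reading with doxycycline added after day one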
Of the large screens only hits and unclear results are named; the others gave an inactive call (follow-up assays come after a bar, where shown).

Cc1ccc(-c2cc(-c3ccccc3)c(C#N)c(Br)n2)cc1	Mdm2 MdmX PPI 72.1 | Mdm2 MdmX conf inactive
Cc1c(C(=O)N2CCN(Cc3ccc4c(c3)OCO4)CC2)sc2ncnc(N3CCN(c4ccccc4)CC3)c12	Mdm2 MdmX PPI 72.7 | Mdm2 MdmX conf inactive
CCOC(=O)C1=C(NC(=S)NC(=O)c2ccccc2)c2ccccc2CC1(C)CC (stereo unspecified)	Mdm2 MdmX PPI 77 | Mdm2 MdmX conf 66 | FLuc counter 53
O=[N+]([O-])c1ccc(Cl)c(/C=N/n2c(COc3ccccc3)n[nH]c2=S)c1	none
CS(=O)(=O)c1nc(-c2ccccc2)cc(-c2ccccc2)c1C#N	Mdm2 MdmX PPI 100.4 | Mdm2 MdmX conf inactive
Cc1nc(SCC(=O)Nc2nc3ccccc3s2)c(C#N)c(C)c1C	aSyn 5UTR inh 100, Mdm2 MdmX PPI 100 | Mdm2 MdmX conf 100 | FLuc counter 53
CCCC(NCC(O)COc1ccc(-c2ccccc2)cc1)c1ccccc1 (stereo unspecified)	aSyn 5UTR inh 82.8, T cruzi repl 65.6, Mdm2 MdmX PPI 100.3 (no result: CSC inhib) | Mdm2 MdmX conf 56.5 | FLuc counter 60.4
COc1ccc(Cn2c(/C=C/c3ccccc3)nc3ccccc32)cc1	none
OC(CN1CCN(c2cccc(C(F)(F)F)c2)CC1)c1c[nH]c2ccccc12 (stereo unspecified)	none (no result: CSC inhib) | Mdm2 MdmX conf 46.3 | FLuc counter 64.1
Cc1[nH]c2ccccc2c1/C=N/NS(=O)(=O)c1ccccc1	none
NS(=O)(=O)c1ccc(N2N=C(c3ccccc3)CC2c2ccccc2)cc1 (stereo unspecified)	none
C=CCn1c(COc2ccccc2)nnc1SC(C)C(=O)N/N=C/c1cc(Cl)ccc1O (stereo unspecified)	SKKanGAS inh 105, Mdm2 MdmX PPI 65 (no result: aSyn 5UTR inh, T cruzi repl) | Mdm2 MdmX conf 60 | FLuc counter inactive
CN(C)CCCN(C(=O)COc1ccccc1)c1nc2cc3c(cc2s1)OCCO3	none
COc1ccc(C(C)=O)cc1COc1ccc(Cl)cc1Cl	none
COc1ccc2cc1Oc1ccc(cc1)C[C@H]1c3cc(c(OC)cc3CCN1C)Oc1c(OC)c(OC)cc3c1[C@@H](C2)N(C)CC3	Mdm2 MdmX PPI 100.3 (no result: SKKanGAS inh, aSyn 5UTR inh, T cruzi repl) | Mdm2 MdmX conf 90.4 | FLuc counter 59.6
Cc1ccc(Nc2ccc([N+](=O)[O-])cn2)cc1Cl	none
COc1cc(C(=O)NCC2CCCN2S(=O)(=O)c2cccs2)cc(OC)c1OC (stereo unspecified)	none
Cc1cc(C)nc(NC(=O)c2c(F)c(F)c(F)c(C(=O)Nc3cc(C)cc(C)n3)c2F)c1	Mdm2 MdmX PPI 83 | Mdm2 MdmX conf 65 | FLuc counter inactive
Cc1ccc(-n2ncc3c(SCc4ccccn4)ncnc32)c(C)c1	Mdm2 MdmX PPI 84 | Mdm2 MdmX conf 78 | FLuc counter inactive
CN1CCN(c2ccc(NC(=O)c3ccc(-c4ccc(Br)cc4)o3)cc2)CC1	T cruzi repl 58, Mdm2 MdmX PPI 77 | Mdm2 MdmX conf inactive | FLuc counter 81
Cc1cc(NC(=O)CC#N)n(-c2ccccc2)n1	none
N#C/C(=C/c1ccc(F)cc1)c1nnc(NC(=O)c2ccccc2)s1	Mdm2 MdmX PPI 74.2 | Mdm2 MdmX conf inactive
O=C(O)CCNC(=O)/C(=C\c1ccco1)NC(=O)c1ccco1	none
CCOc1ccc(NC2=NCC(=O)N2Cc2cccs2)cc1	none
CCOc1cc(C(c2c(C)[nH][nH]c2=O)c2c(C)[nH][nH]c2=O)ccc1OCc1ccc([N+](=O)[O-])cc1	none
CC1C(=O)OC(c2ccc(Cl)cc2)C(C)(C)C1=O (stereo unspecified)	none
CC(C)n1c(/C=C/[C@H](O)C[C@H](O)CC(=O)O)c(-c2ccc(F)cc2)c2ccccc21	Mdm2 MdmX PPI 50.5 (no result: SKKanGAS inh, CSC inhib, aSyn 5UTR inh, T cruzi repl) | Mdm2 MdmX conf 45.7 | FLuc counter 79.0
COc1cccc(-n2c(Cn3nc(C(F)(F)F)cc3C)n[nH]c2=S)c1	none
Cc1noc(C)c1NC(=O)Nc1cccc2c1O[C@H](CN(C)C(=O)Nc1ccc3c(c1)OCO3)[C@@H](C)CN([C@H](C)CO)C2=O	none (no result: SKKanGAS inh, CSC inhib, aSyn 5UTR inh, T cruzi repl)
CCC(C)NCCOCCSc1ccc(Cl)cc1 (stereo unspecified)	none
CCN1CCN(c2nc(-c3ccccn3)nc3ccccc23)CC1	none
CNS(=O)(=O)c1cccc(C(=O)OC2CCCCC2=O)c1 (stereo unspecified)	none
O=C(Nc1ccc(F)cc1)c1nn(-c2ccccc2)c(=O)cc1Cl	none (no result: CSC inhib, Mdm2 MdmX PPI)
Cc1ccc2nc(-c3ccc4c(c3)OCCO4)cn2c1	aSyn 5UTR inh 110, Mdm2 MdmX PPI 94 | Mdm2 MdmX conf 98 | FLuc counter 55
CC[C@]12c3[nH]c4ccc(OC)cc4c3CCN1C(=O)C(CC(=O)NC(C)(C)C)C[C@@H]2C(=O)N1CCN(C(=O)c2ccco2)CC1 (stereo partly specified)	none (no result: SKKanGAS inh, CSC inhib, aSyn 5UTR inh, T cruzi repl)
C=CCNC(=S)NNC(=O)CCC(O)CCCCC (stereo unspecified)	Mdm2 MdmX PPI 54 | Mdm2 MdmX conf inactive
CCc1ccc(OCC(O)CN2CCC(CN3C(=O)c4cccc5cccc(c45)C3=O)CC2)cc1 (stereo unspecified)	T cruzi repl 56, Mdm2 MdmX PPI 77 | Mdm2 MdmX conf inactive | FLuc counter 61
CCCCn1c(CN2CCN(c3cccc(Cl)c3)CC2)nc2c1c(=O)[nH]c(=O)n2C	Mdm2 MdmX PPI 53.4 | Mdm2 MdmX conf 62.0 | FLuc counter 56.5
O=C(/C=C/c1ccc(F)cc1)NC(=S)N1CCCCC1c1cccnc1 (stereo unspecified)	none
Cn1ccnc1C(=O)c1cc(SCC(=O)NC2CC2)nc2ccccc12	none
